Source: PubChem BioAssay
Only some compounds are listed: those with a hit (about 29% of all), similar ones and a draw of the others.
CYP2C19 inhib: human CYP2C19 inhibition. P33261. CYP2C19 Supersomes, luciferin-H EGE luminescence, 30 min. inhibition, % at 5 µM. 96,000 compounds, 21% hits;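 active means CYP2C19 inhibition above a set limit at 5 µM in the primary screen, cut at about 50% in these data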;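 further: plate controls were negative control wells for no effect and 2.5 mM tranylcypromine positive control for full effect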
CYP2C19 act: increases human CYP2C19 enzyme activity; activation factor at 5 µM; P33261; recombinant CYP2C19, luciferin-H EGE luminescence; active compounds read high; 0 = fully inhibited enzyme, 1 = untreated enzyme; 96,000 tested, under 10 active; AID 1025;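 active means activation factor of at least 2 at 5 µM in the primary screen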;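 further: 0 = wells with 2.5 mM tranylcypromine and 1 = vehicle-only wells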
CYP2C9 act: activators of human CYP2C9. recombinant CYP2C9, luciferin-H conversion, luminescence; active compounds read high; factor 1 = untreated enzyme, 0 = blocked. activation factor at 5 µM. 96,000 compounds, 1.4% hits;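 active means activation factor of 2 or more for CYP2C9 at a 5 µM dose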;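 further: 0 = sulfaphenazole-blocked wells and 1 = vehicle-only wells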
Target sequence (P11712 whole entry, looked up): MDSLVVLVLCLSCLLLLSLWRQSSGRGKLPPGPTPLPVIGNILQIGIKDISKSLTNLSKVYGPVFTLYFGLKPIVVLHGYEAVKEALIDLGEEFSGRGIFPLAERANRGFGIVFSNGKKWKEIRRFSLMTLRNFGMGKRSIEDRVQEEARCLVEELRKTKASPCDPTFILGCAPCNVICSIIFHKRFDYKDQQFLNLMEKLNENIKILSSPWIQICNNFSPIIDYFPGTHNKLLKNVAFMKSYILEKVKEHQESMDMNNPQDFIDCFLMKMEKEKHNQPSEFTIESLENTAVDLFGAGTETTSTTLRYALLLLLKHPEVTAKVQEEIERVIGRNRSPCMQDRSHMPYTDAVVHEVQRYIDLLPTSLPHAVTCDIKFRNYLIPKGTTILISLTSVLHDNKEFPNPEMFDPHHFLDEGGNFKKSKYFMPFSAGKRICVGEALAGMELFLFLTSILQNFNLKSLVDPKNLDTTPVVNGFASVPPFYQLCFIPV
E coli WT exp: blocks growth of wild type E. coli BW25113. OD600 absorbance. 98,000 compounds, 0.15% hits. growth inhibition, % at 100 µM. AID 710;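 active means growth inhibition above about 50% at one test dose, limit read from the data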;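 further: growth measured after 20 h incubation at 37 °C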
Ecoli tolC: blocks growth of E. coli BW25113 tolC mutant. OD615. growth inhibition, % at 10 µM (by protocol). 65,000 compounds, 2.2% hits. AID 573;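 active means growth inhibition at or above a cutoff equal to the mean over every tested compound plus 3 SD, cut at about 60% in these data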;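 further: growth measured after 20 h incubation at 37 °C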
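Test system: E. coli BW25113 ΔtolC::kan bacteria | Medium: Kanamycin-containing LB broth (50 µg/mL) | Dosing: One dose of 10 µM final | Times: 20 h incubation with compound, 37 °C | Detection: Optical density read at 615 nm | Read-out basis: Percent growth inhibition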
CYP2C9 inhib: blocks human cytochrome P450 2C9; CYP2C9 Supersomes, luciferin-H conversion, luminescence; 96,000 compounds, 20% hits; P11712; inhibition, % at 5 µM;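 active means blocking of liver enzyme CYP2C9 beyond about 50% at 5 µM, limit read from the data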
* hit, by the source's call; x = not tested or not shown.

SMILES | CYP2C19 inhib | CYP2C19 act | CYP2C9 act | E coli WT exp | Ecoli tolC | CYP2C9 inhib
Cc1ccc(NC(=O)CC2SC3=NCCCN3C2=O)c(C)c1 (stereo unspecified) | -0.6 | 1 | 1.2 | 1.0 | -3.2 | -18.6
CC(=O)Nc1cccc(NC(=O)C2CCCN2C(=O)Nc2ccc(Cl)cc2)c1 (stereo unspecified) | 17.7 | 0.8 | 0.6 | 9.0 | 12.8 | 42.0
O=C(NCc1ccco1)c1cnc2n(c1=O)CCS2 | 7.0 | 0.9 | 0.9 | x | 0.8 | 6.7
CCOC(=O)Nc1ccc(NS(=O)(=O)c2ccc(C)cc2)cc1 | 99.1* | 0 | 0 | 11.0 | 20.7 | 95.9*
CCOC(=O)c1c(N)sc(C(O)(C(F)(F)F)C(F)(F)F)c1-c1ccc(F)cc1 | 32.1 | 0.7 | 0.3 | 20.0 | x | 74.8*
COc1cc(C(=O)NCCCN2CCCC2=O)cc(OC)c1OC | 0.4 | 1 | 1.1 | -1.0 | x | -7.2
O=C(Nc1ccc(Oc2ccc(NC(=O)c3ccco3)c(NC(=O)c3ccco3)c2)cc1)c1ccco1 | 50.8* | 0.5 | 0.3 | -13.0 | 17.4 | 72.7*
Cc1cc(NC(=O)Nc2cc(C)nn2-c2ccccc2)n(-c2ccccc2)n1 | 14.1 | 0.9 | 1 | -4.0 | 8.5 | 0.8
O=C(CSc1ncn[nH]1)Nc1nc(-c2ccccc2)ns1 | 78.2* | 0.2 | 0.2 | 12.0 | 22.3 | 79.0*
CCNC(=O)C1CC(=O)OC12CCCCC2 (stereo unspecified) | 31.3 | 0.7 | 1 | 1.0 | x | 0.1
O=C(OCc1nnc(-c2ccccc2)o1)c1ccco1 | 18.1 | 0.8 | 0.9 | 10.0 | 8.4 | 6.5
CCn1ncc(C2=NOC(C(=O)NCc3ccc(Cl)cc3)C2)c1C (stereo unspecified) | 66.5* | 0.3 | 0.5 | -2.0 | -2.6 | 50.2*
O=C1CN(Cc2ccccc2)C(=NCc2ccco2)S1 | 90.0* | 0.1 | 0 | 1.0 | 5.9 | 97.2*
Cc1ccc(OCC(=O)n2nc(C)cc2C)c(Br)c1 | x | x | x | x | -6.8 | x
COc1ccc(OC)c(NC(=O)C2CCCN2C(=O)OCc2ccccc2)c1 (stereo unspecified) | 96.8* | 0 | 0.4 | 2.0 | 5.2 | 61.6*
CCC(C)(c1ccc(C=O)s1)c1ccc(C=O)s1 | 27.8 | 0.7 | 0.5 | 9.0 | x | 51.7*
COc1ccccc1C1C=C(c2ccccc2)Nc2nnnn21 (stereo unspecified) | x | x | x | x | 7.4 | x
COc1ccc(NCc2nnc(SCC(=O)Nc3ccccc3OC)o2)cc1 | 21.1 | 0.8 | 1.1 | 2.0 | x | -9.6
O=C1NC(=O)c2cc(NC(=O)C3CCCCC3)ccc21 | 3.1 | 1 | 1 | 1.0 | -9.2 | -3.3
Cc1csc2nc(CCNS(=O)(=O)c3cccs3)cn12 | 70.1* | 0.3 | 1.2 | 5.0 | -0.3 | -20.9
CCN(c1ccccc1)S(=O)(=O)c1ccc(NCC2COc3ccccc3O2)nc1 (stereo unspecified) | 51.8* | 0.5 | 0.2 | -21.0 | 61.6* | 84.1*
O=C(CCC1CCCCC1)NNC(=O)NC12CC3CC(CC(C3)C1)C2 | 95.2* | 0 | 0.8 | 9.0 | x | 15.7
CCc1ccc(NC(=O)N(Cc2cccnc2)Cc2ccco2)cc1 | 97.8* | 0 | 0.1 | 3.0 | x | 87.1*
CCCCc1ccc(-c2c(C#N)c(N)nc3c2CCCC3)s1 | 16.7 | 0.8 | 1.2 | -24.0 | x | -23.5
Cc1cc(C(F)F)n2ncc(C(=O)NCc3ccccc3C(F)(F)F)c2n1 | -14.7 | 1.1 | 1.1 | 0.0 | 16.4 | -10.8
SMILES | CYP2C19 inhib | CYP2C19 act | CYP2C9 act | E coli WT exp | Ecoli tolC | CYP2C9 inhib
CC(=O)CC(=O)Nc1ccn(-c2ccccc2)n1 | 1.4 | 1 | 1 | 5.0 | x | -0.2
Cc1cc(NC(=O)C2CC=CCC2C(=O)O)no1 (stereo unspecified) | -24.5 | 1.2 | 1.2 | -2.0 | 7.5 | -24.5
O=C(c1ccc(F)cc1)c1cn[nH]c1-c1ccccc1O | 31.5 | 0.7 | 0.9 | 3.0 | 2.0 | 12.8
CCOc1cccc(NC(=O)C2CC(=O)N(C)C(=Nc3cccc(F)c3)S2)c1 (stereo unspecified) | 51.2* | 0.5 | 0.3 | -2.0 | 88.2* | 75.0*
O=C1C2C3c4ccccc4C(c4ccccc43)C2C(=O)N1Cc1cccnc1 (stereo unspecified) | 67.5* | 0.3 | 0.7 | -1.0 | x | 26.5
COc1ccc(OC)c(NC(=O)CSc2ccccc2)c1 | 57.4* | 0.4 | 1.4 | 7.0 | 25.8 | -37.8
COc1ccc(CN2CCN(C(=O)c3ccco3)CC2)cc1 | 12.9 | 0.9 | 1.2 | 0.0 | -26.0 | -16.7
COc1cccc(NC(=O)CCCn2c(=S)[nH]c3ccccc3c2=O)c1 | 63.3* | 0.4 | 0.2 | -9.0 | x | 78.0*
CCOC(=O)NCc1ccc(S(=O)(=O)Nc2c(C)cccc2C)cc1 | 74.7* | 0.3 | 0.7 | 2.0 | x | 29.0
O=C(Nc1ccccc1N1CCOCC1)c1ccc2c(c1)C(=O)N(Cc1ccncc1)C2=O | 79.1* | 0.2 | 0.2 | -1.0 | -12.5 | 83.9*
CCOC(=O)c1c(-n2c(C)cc(C=O)c2C)sc2c1CCCC2 | 18.0 | 0.8 | 0.4 | -1.0 | x | 60.6*
O=C(O)CSc1nnc(-c2ccncc2)n1Cc1ccccc1 | 8.1 | 0.9 | 0.5 | -1.0 | x | 45.7
CC(C)(C)N(Cc1ccccc1)C(=O)CSc1nnc(CNc2ccc(F)cc2)o1 | 17.3 | 0.8 | 0.8 | -2.0 | 36.7 | 24.3
O=S(=O)(Nc1ccn(-c2ccccc2)n1)c1ccc(Br)cc1 | 72.0* | 0.3 | 0 | 5.0 | 13.9 | 98.9*
O=C(Nc1ccccc1)N1CCCC(c2nc(-c3cccs3)no2)C1 (stereo unspecified) | 86.9* | 0.1 | 0.5 | 6.0 | 18.4 | 47.6
Cc1cc(C(=O)OCC(=O)Nc2ccc(F)cc2F)c(C)o1 | 56.2* | 0.4 | 0.7 | 3.0 | -4.6 | 26.8
Cc1nc(SCC(=O)NCc2ccco2)c2oc3ccccc3c2n1 | 89.4* | 0.1 | 0.1 | -3.0 | -1.6 | 89.2*
COC(=O)c1nc(-c2ccc(C)cc2)oc1N(C)C | 14.9 | 0.9 | 2.4* | 2.0 | 4.8 | -144.5
O=C(c1ccco1)N1CCN(c2cc(=O)n(-c3ccc(Cl)cc3)c(=O)[nH]2)CC1 | 1.9 | 1 | 0.9 | 0.0 | x | 7.7
O=C(CCN1C(=O)c2ccccc2C1=O)Nc1cc(F)ccc1F | -0.7 | 1 | 0.7 | -1.0 | x | 30.1
CC(C)C(=O)N(Cc1cc2ccccc2[nH]c1=O)C(C)C | -3.5 | 1 | 1 | -2.0 | -5.9 | 2.1
O=C(CCN1C(=O)c2ccccc2S1(=O)=O)Nc1nc2c(s1)CCCC2 | 84.0* | 0.2 | 0.1 | -1.0 | 16.3 | 88.5*
Cc1ccc(C)c(S(=O)(=O)NC(CC(C)C)C(=O)O)c1 (stereo unspecified) | 8.0 | 0.9 | 0.9 | -4.0 | -16.9 | 11.4
COc1ccccc1-c1nc(S(=O)(=O)c2ccc(Cl)cc2)c(N(C)C)o1 | -14.9 | 1.1 | 1.3 | 8.0 | 2.8 | -28.7
